Test results taken from ChEMBL document CHEMBL4359813, “Synthesis and antimycobacterial activity of imidazo[1,2-b][1,2,4,5]tetrazines” (2019).
In brackets after ≈: the same amount, converted by molar mass. Activity calls are given as the source filed them. No cut-off for these calls is given here.

Assays:
[1] = system: Mycolicibacterium smegmatis; experiment: Antimycobacterial activity against Mycobacterium smegmatis atR9 in liquid medium after 48 hrs by two-fold serial dilution method; type: functional; settings: atR9, 48 h
Outline: (§1)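 M. smegmatis resistant mutants were isolated on M290 agar containing 3.5-4× MIC of the test compound at 30°C and resistance was reconfirmed. MIC was then run in Lemco-Tw broth (Tween-80 0.05%). An overnight culture was diluted 1:200, and two-fold serial dilutions in DMSO were added. Plates were incubated at 37°C and 250 rpm for 48 h. MIC was read as the lowest concentration with no visible growth.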

[2] = system: Mycolicibacterium smegmatis; experiment: Antimycobacterial activity against Mycobacterium smegmatis atR40 assessed as decrease in drug resistance development at 100 nmol/disc after 2 to 3 days by paper disc method; type: functional, organism-based
Outline: (§2)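 Drug-resistant M. smegmatis mc2 155 mutants, isolated on M290 agar with 3.5-4× MIC of compound and resistance re-confirmed, grown in Middlebrook 7H9 (OADC, 0.1% Tween-80, 0.4% glycerol) to OD600 1.2. Diluted 1:9:10 culture:water:M290 and poured as top layer on M290 agar. Impregnated paper discs applied; 37 °C for 2–3 days. Halos measured to nearest 1 mm; triplicates, mean ± SD versus control strain.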

[3] = system: Mycolicibacterium smegmatis; experiment: Antimycobacterial activity against Mycobacterium smegmatis atR1 in liquid medium after 48 hrs by two-fold serial dilution method; type: functional; settings: atR1, 48 h; outline: as §1
[4] = system: Mycolicibacterium smegmatis; experiment: Antimycobacterial activity against Mycobacterium smegmatis MC2 155 in liquid medium after 48 hrs by two-fold serial dilution method; type: functional; settings: MC2 155, 48 h
Outline: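 M. smegmatis mc2 155 grown overnight in Lemco-Tw broth, diluted 1:200 in fresh broth. […] Top wells could carry 4% DMSO. Incubated 48 h at 37 °C with shaking at 250 rpm. MIC is the lowest concentration with no visible growth.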

[5] = system: Mycolicibacterium smegmatis; experiment: Antimycobacterial activity against Mycobacterium smegmatis atR11 assessed as decrease in drug resistance development at 100 nmol/disc after 2 to 3 days by paper disc method; type: functional, organism-based
Outline: (§3)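 Mutant M. smegmatis strains were grown in Middlebrook 7H9/OADC/Tween/glycerol to OD600 1.2. Cultures were diluted 1:9:10 (culture:water:M290) and overlaid on M290 agar. Commercial or impregnated paper discs were applied and plates incubated 2–3 days at 37 °C. Inhibition halos were measured to 1 mm, run in triplicate, mean ± SD.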

[6] = system: Mycolicibacterium smegmatis; experiment: Antimycobacterial activity against Mycobacterium smegmatis atR2 in liquid medium after 48 hrs by two-fold serial dilution method; type: functional; settings: atR2, 48 h; outline: as §1
[7] = system: Mycolicibacterium smegmatis; experiment: Antimycobacterial activity against Mycobacterium smegmatis atR17 assessed as decrease in drug resistance development at 100 nmol/disc after 2 to 3 days by paper disc method; type: functional, organism-based; outline: as §3
[8] = system: Mycolicibacterium smegmatis; experiment: Antimycobacterial activity against Mycobacterium smegmatis atR11 in liquid medium after 48 hrs by two-fold serial dilution method; type: functional; settings: atR11, 48 h; outline: as §1
[9] = system: Mycolicibacterium smegmatis; experiment: Antimycobacterial activity against Mycobacterium smegmatis atR2 assessed as decrease in drug resistance development at 100 nmol/disc after 2 to 3 days by paper disc method; type: functional, organism-based; outline: as §3
[10] = system: Mycolicibacterium smegmatis MC2 155; experiment: Inhibition of STPK in Mycobacterium smegmatis MC2 155 expressing aminoglycoside phophotransferase-8 assessed as growth inhibition at 50 nmol/disk after 18 hrs in presence of kanamycin by paper disk method
[11] = system: Mycolicibacterium smegmatis; experiment: Antimycobacterial activity against Mycobacterium smegmatis atR40 in liquid medium after 48 hrs by two-fold serial dilution method; type: functional; settings: atR40, 48 h; outline: as §1
[12] = system: Mycolicibacterium smegmatis; experiment: Antimycobacterial activity against Mycobacterium smegmatis atR33 in liquid medium after 48 hrs by two-fold serial dilution method; type: functional; settings: atR33, 48 h; outline: as §1
[13] = system: Mycolicibacterium smegmatis; experiment: Antimycobacterial activity against Mycobacterium smegmatis atR8 assessed as decrease in drug resistance development at 100 nmol/disc after 2 to 3 days by paper disc method; type: functional, organism-based; outline: as §2
[14] = system: Mycolicibacterium smegmatis; experiment: Antimycobacterial activity against Mycobacterium smegmatis atR1 assessed as decrease in drug resistance development at 100 nmol/disc after 2 to 3 days by paper disc method; type: functional, organism-based; outline: as §3
[15] = system: Mycolicibacterium smegmatis; experiment: Antimycobacterial activity against Mycobacterium smegmatis atR9 assessed as decrease in drug resistance development at 100 nmol/disc after 2 to 3 days by paper disc method; type: functional, organism-based; outline: as §2
[16] = system: Mycolicibacterium smegmatis; experiment: Antimycobacterial activity against Mycobacterium smegmatis atR19 assessed as decrease in drug resistance development at 100 nmol/disc after 2 to 3 days by paper disc method; type: functional, organism-based; outline: as §3
[17] = system: Mycolicibacterium smegmatis; experiment: Antimycobacterial activity against Mycobacterium smegmatis MC2 155 in solid medium by two-fold serial dilution method; type: functional
Outline: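 M290 soybean-casein agar plates carried two-fold compound dilutions, 8–64 or 8–128 µg/ml, some with extra 20 or 25 µg/ml plates.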

[18] = system: Mycolicibacterium smegmatis; experiment: Antimycobacterial activity against Mycobacterium smegmatis atR19 in liquid medium after 48 hrs by two-fold serial dilution method; type: functional; settings: atR19, 48 h; outline: as §1
[19] = system: Mycolicibacterium smegmatis; experiment: Antimycobacterial activity against Mycobacterium smegmatis atR37 assessed as decrease in drug resistance development at 100 nmol/disc after 2 to 3 days by paper disc method; type: functional, organism-based; outline: as §2
[20] = system: Mycolicibacterium smegmatis; experiment: Antimycobacterial activity against Mycobacterium smegmatis atR33 assessed as decrease in drug resistance development at 100 nmol/disc after 2 to 3 days by paper disc method; type: functional, organism-based; outline: as §3
[21] = system: Mycolicibacterium smegmatis; experiment: Antimycobacterial activity against Mycobacterium smegmatis atR14 in liquid medium after 48 hrs by two-fold serial dilution method; type: functional; settings: atR14, 48 h; outline: as §1
[22] = system: Mycobacterium tuberculosis; experiment: Antimycobacterial activity against Mycobacterium tuberculosis H37Rv in liquid medium; type: functional
Outline: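 M. tuberculosis H37Rv; MIC determined in liquid medium on the automated Bactec MGIT 960 system.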

[23] = system: Mycolicibacterium smegmatis; experiment: Antimycobacterial activity against Mycobacterium smegmatis atR17 in liquid medium after 48 hrs by two-fold serial dilution method; type: functional; settings: atR17, 48 h; outline: as §1
[24] = system: Mycolicibacterium smegmatis; experiment: Antimycobacterial activity against Mycobacterium smegmatis atR8 in liquid medium after 48 hrs by two-fold serial dilution method; type: functional; settings: atR8, 48 h; outline: as §1
[25] = system: Mycolicibacterium smegmatis; experiment: Antimycobacterial activity against Mycobacterium smegmatis atR10 in liquid medium after 48 hrs by two-fold serial dilution method; type: functional; settings: atR10, 48 h; outline: as §1
[26] = system: Mycolicibacterium smegmatis; experiment: Antimycobacterial activity against Mycobacterium smegmatis atR14 assessed as decrease in drug resistance development at 100 nmol/disc after 2 to 3 days by paper disc method; type: functional, organism-based; outline: as §3
[27] = system: Mycolicibacterium smegmatis; experiment: Antimycobacterial activity against Mycobacterium smegmatis atR10 assessed as decrease in drug resistance development at 100 nmol/disc after 2 to 3 days by paper disc method; type: functional, organism-based; outline: as §3
[28] = system: Mycolicibacterium smegmatis; experiment: Antimycobacterial activity against Mycobacterium smegmatis atR37 in liquid medium after 48 hrs by two-fold serial dilution method; type: functional; settings: atR37, 48 h; outline: as §1

## Cc1cn(-c2nnc3ncc(SC(C)C)n3n2)cn1
[1]
  MIC: 128 µg/mL (≈ 465 µM)
[2]
  Activity: inactive
[3]
  MIC: 128 µg/mL (≈ 465 µM)
[4]
  MIC: 232 µM (≈ 64 µg/mL)
[5]
  Activity: inactive
[6]
  MIC: 128 µg/mL (≈ 465 µM)
[7]
  Activity: inactive
[8]
  MIC: 256 µg/mL (≈ 930 µM)
[9]
  Activity: Active
[10]
  inhibition zone (IZ): 13 mm
[11]
  MIC: 128 µg/mL (≈ 465 µM)
[12]
  MIC: 128 µg/mL (≈ 465 µM)
[13]
  Activity: inactive
[14]
  Activity: inactive
[15]
  Activity: inactive
[16]
  Activity: inactive
[17]
  MIC: 90.8 µM (≈ 25 µg/mL)
[18]
  MIC: 128 µg/mL (≈ 465 µM)
[19]
  Activity: Active
[20]
  Activity: inactive
[21]
  MIC: 128 µg/mL (≈ 465 µM)
[22]
  MIC: 90.8 µM (≈ 25 µg/mL)
[23]
  MIC: 128 µg/mL (≈ 465 µM)
[24]
  MIC: 256 µg/mL (≈ 930 µM)
[25]
  MIC: 256 µg/mL (≈ 930 µM)
[26]
  Activity: inactive
[27]
  Activity: inactive
[28]
  MIC: 128 µg/mL (≈ 465 µM)
